Reference: PubChem BioAssay AID1556 (The Scripps Research Institute Molecular Screening Center, 2009)
Out of some 290,000 compounds screened, about 1,300 (0.45%) were called active.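 Rule for the calls: active = inhibition above the mean plus 3 SD of all compounds in the same screening run (cut at about 4.5% in these data); inactive = the rest.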 The full list was thinned out, with actives kept by preference.

System: metallo-beta-lactamase IMP-1 (Pseudomonas aeruginosa)
Assay: IMP-1 metallo-beta-lactamase inhibitors, primary screen, biochemical, epi-absorbance readout, Pseudomonas aeruginosa enzyme (AID 1556);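 note: 0% = IMP-1 with DMSO and 100% = DMSO wells lacking enzyme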
Settings: purified IMP-1, nitrocefin hydrolysis, epi-absorbance fluorescence; at 5.6 µM; hits give high values
Procedure, shortened: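 Test system: recombinant IMP-1 enzyme, purified / Medium: HEPES buffer pH 7.1 with ZnSO4 and Brij 35 / Doses: single dose, 5.6 µM / Times: 25 °C, 15 min preincubation, 25 min reaction / Detection: Epi-absorbance via hydrolysed-nitrocefin quenching of white-plate fluorescence, 480/530 nm, EDTA stop / Evaluation: percent inhibition from optical density relative to buffer-blank wells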

SMILES | inhibition
CN1C/C(=C/c2cccs2)C(=O)/C(=C\c2cccs2)C1 | 0.42% (inactive)
O=C(Nc1ccc(C(=O)N2CCCCC2)cc1)c1cccc([N+](=O)[O-])c1 | -1.61% (inactive)
FC(F)(F)C1CCCN(c2nsc3ccccc23)C1 (stereo not drawn) | -3.15% (inactive)
COc1ccccc1C(=O)NN1C(=O)C2C3C=CC(O3)C2C1=O (stereo not drawn) | -3.22% (inactive)
Cc1ccc(Cn2cc(C(=O)NN)c(=O)c3ccc(F)cc32)cc1 | -2.47% (inactive)
Cc1ccc(Oc2nc(-c3ccccn3)nc3ccccc23)cc1 | -3.21% (inactive)
COc1ccc(Cl)cc1NC(=O)CCS(=O)(=O)c1ccc(Br)cc1 | 9.04% (active)
O=C(NCCCc1ccccc1)C(=O)NCC1OCCN1S(=O)(=O)c1ccccc1 (stereo not drawn) | -6.52% (inactive)
Cc1cc(NC(=O)CSc2nnc(Nc3ccccc3F)s2)no1 | -0.94% (inactive)
COc1ccc(C2=NS(=O)(=O)N(C)C(C(=O)N3CCCCC3)=C2)cc1 | -5.03% (inactive)
CS(=O)(=O)c1sc2nc(-c3ccccc3)cc(-c3ccccc3)c2c1N | 5.43% (active)
COc1ccc(C(O)(C2CCCCC2)C(CN2CCCC2)c2ccccc2)cc1 (stereo not drawn) | -0.93% (inactive)
COc1ccccc1N1CCN(S(=O)(=O)CCNC(=O)c2ccc(OC(C)C)cc2)CC1 | -1.73% (inactive)
COc1ccc(C(=O)O/N=C(\N)c2ccccn2)cc1[N+](=O)[O-] | -0.21% (inactive)
O=C(O)c1ccc2c3c(cccc13)C(=O)N(OS(=O)(=O)c1ccccc1)C2=O | -1.83% (inactive)
Cc1ccc(S(=O)(=O)N2CCN=C2SCc2c(F)cccc2Cl)cc1 | 0.72% (inactive)
Cc1cc(=O)oc2cc(OCC(=O)Nc3nnc(C4CC4)s3)ccc12 | -1.51% (inactive)
COc1ccc(-n2c(=O)[nH]c3cc(C(=O)NCCc4ccc(OC)c(OC)c4)ccc3c2=O)c(OC)c1 | -0.95% (inactive)
CCCCCCC(=O)Nc1nc(C)c(-c2csc(Nc3cccc(OC)c3)n2)s1 | 9.14% (active)
CC1CCN(C(=O)CN(c2ccc(Oc3ccccc3)cc2)S(C)(=O)=O)CC1 | -2.25% (inactive)
O=C(N/N=C/c1coc2ccccc2c1=O)c1cc2ccccc2o1 | -0.92% (inactive)
O=C(Cc1cccs1)Nc1cccc(-c2nc3ccccc3[nH]2)c1 | -5.9% (inactive)
Cc1c(CCC(=O)O)c(=O)oc2c(C)c(OCc3ccccc3Cl)ccc12 | 11.5% (active)
C=CCNC(=O)COc1coc(CN2CCN(Cc3ccccc3)CC2)cc1=O | 2.52% (inactive)
Cc1sc2ncn(CC(=O)NCCCC(=O)N(C)Cc3ccccc3)c(=O)c2c1C | -3.46% (inactive)
CCOc1ccc(-n2c(SCC(=O)OC)nc3sc4c(c3c2=O)CCN(C)C4)cc1 | 1.15% (inactive)

SMILES | inhibition
CCOC(=O)c1cc2cc3ccccc3cc2oc1=O | 0.55% (inactive)
O=C(CNC(=O)c1ccccc1F)c1ccc(Br)cc1 | -2.02% (inactive)
O=[N+]([O-])c1ccc(N2CCN(c3ccc(F)cc3)CC2)cn1 | -0.39% (inactive)
COc1ccc(NC(=O)CCN2C(=O)/C(=C/c3ccc4c(c3)OCO4)SC2=S)cc1 | -3.16% (inactive)
Cc1cc(C(=O)N/N=C/c2ccc(O)c([N+](=O)[O-])c2)c(C)n1-c1ccc(F)cc1 | -0.78% (inactive)
Nc1nc(-c2ccccc2)cc(-c2ccccc2)n1 | -4.04% (inactive)
CCOC(=O)Nc1ccc2c(c1)N(C(=O)CCCl)c1ccccc1[S@]2=O | -1.86% (inactive)
CCNS(=O)(=O)c1ccc(NC(=O)Nc2cccc(OC)c2)cc1 | -2.27% (inactive)
CCCN(CCC)c1nc2c(C)cccn2c(=O)c1/C=C1/SC(=S)N(Cc2ccco2)C1=O | 7.59% (active)
Cc1ccc(CN2CCC(n3nccc3NC(=O)CCCc3ccccc3)CC2)o1 | -1.11% (inactive)
Cc1snc(SCc2c(F)cccc2Cl)c1C#N | -3.78% (inactive)
CCCc1cc(C(=O)Nc2ccc(C(=O)OC)cc2)cs1 | -3.3% (inactive)
COc1ccc(/C=C(\C#N)c2c[nH]c3ccccc23)cc1 | -0.02% (inactive)
COc1ccc(NC(=O)CCC(=O)Nc2nnc(C3CCCCC3)s2)cc1 | -2.6% (inactive)
COc1cccc(NC(=O)Cn2c3ccccc3c3nc4n(c(=O)c32)CCS4)c1 | -2.36% (inactive)
N#Cc1cccc(CN2CCC(=O)N(CCO)CC2)c1 | -1.5% (inactive)
O=C1CSC(=S)N1/N=C/c1ccc(O)c([N+](=O)[O-])c1 | 10.3% (active)
O=C(Nc1ccccc1)c1ccco1 | -3.16% (inactive)
Cc1ccccc1C(=O)NC(=S)Nc1ccc(N2CCN(C(=O)c3ccccc3)CC2)cc1 | -0.21% (inactive)
CCCCC(=O)Nc1ccccc1N1CCN(c2ccc(F)cc2)CC1 | -3.05% (inactive)
Cc1cccc(NC(=O)Cn2c(=O)n(Cc3ccccc3)c(=O)c3c(C)c(C)sc32)c1 | -3.05% (inactive)
CCc1ccccc1NC(=O)CCOc1ccccc1 | -1.54% (inactive)
Cc1ccc2occ(/C=N/NC(=O)c3ccccc3C)c(=O)c2c1 | 4.69% (active)
Nc1ccc2nc3c(=O)[nH]c(=S)[nH]c3nc2c1 | 26.7% (active)
CCn1c(SCC(=O)Nc2ccc(C)cc2)nc2nc3c(cc2c1=O)CCCC3 | -2.99% (inactive)
CC(C)c1ccc(N(C(=O)c2ccco2)C(C(=O)NC2CCCC2)c2cccnc2)cc1 (stereo not drawn) | -1.29% (inactive)

SMILES | inhibition
Cc1cccc(N2CCN(C(=O)c3cccc(N4C(=O)C5C6C=CC(C6)C5C4=O)c3)CC2)c1C (stereo not drawn) | -2.92% (inactive)
C=CCNC(=S)/N=c1/ccccn1Cc1ccccc1 | 16.2% (active)
CC1=C(C(=O)OC2CCCCC2)C(c2ccccc2F)NC(=O)N1 (stereo not drawn) | -2.31% (inactive)
Cc1ccc(C(=O)O)cc1-c1ccc(/C=C2\SC(=O)N(CC(=O)Nc3ccc4c(c3)OCO4)C2=O)o1 | 8.27% (active)
O=C(O)CN1C(=O)CC(Cc2ccccc2)C1=O (stereo not drawn) | 4.79% (active)
Cc1nn(C)cc1N1C(=O)c2cccc3c(N)ccc(c23)C1=O | 22.2% (active)
Cc1ccc2[nH]c(=O)c(CN(C)S(=O)(=O)c3cccc4nonc34)cc2c1 | 0.09% (inactive)
O=C(Nc1ccnn1C1CCN(C/C=C/c2ccc(F)cc2)CC1)C1CCCC1 | 0.74% (inactive)
O=C(NCCCn1ccnc1)C(=O)NCC1OCCN1S(=O)(=O)c1cc(F)ccc1F (stereo not drawn) | 5.52% (active)
C[n+]1ccc(/C=C/c2c[nH]c3ccccc23)cc1 | 11.3% (active)
COc1cccc(NC(=O)Cn2c3ccc(F)cc3c3nc4n(c(=O)c32)CCS4)c1 | 7.15% (active)
Cc1oc2c(F)c(F)c(F)c(F)c2c1S(=O)(=O)Nc1cccc(C(F)(F)F)c1 | -0.74% (inactive)
Cc1cc(NC(=O)Nc2ccccc2[N+](=O)[O-])no1 | -1.98% (inactive)
CCOC(=O)c1csc(NC(=O)Nc2cccc(OC)c2)n1 | 15.1% (active)
CC(=O)c1ccc(-c2ccc(Cn3c(C)nc4cc(N)c(C)nc43)cc2)cc1 | -0.56% (inactive)
O=C(CCS(=O)(=O)c1ccc(Br)cc1)NCCc1ccc(Cl)cc1 | 0.69% (inactive)
Cc1ccccc1NC(=O)CSc1ccc2nnc(-c3ccccn3)n2n1 | -1.21% (inactive)
COc1ccc2cc(S(=O)(=O)Nc3ccccn3)ccc2c1 | -3.85% (inactive)
COc1ccc(C(CC(=O)c2ccccc2)S(=O)(=O)c2ccccc2)cc1 (stereo not drawn) | -1.87% (inactive)
CC1(C)CC(=O)CC2(C1)NCC(c1ccccc1Cl)c1c2[nH]c2ccccc12 (stereo not drawn) | -5.43% (inactive)
CCOc1ccc(NC(=O)N2CC=C(n3c(=O)[nH]c4ccccc43)CC2)cc1 | 6.24% (active)
CCCNC(=O)CSc1nc(Cc2ccccc2)nc2ccccc12 | -3.79% (inactive)
CCOC(=O)C1=C(c2ccc(OC)cc2)C(=O)c2ccccc2C1=O | -1.49% (inactive)
O=C(c1cc(COc2cccc(C(F)(F)F)c2)on1)N1CCSCC1 | -1.37% (inactive)
CCOC(=O)C1=C(c2ccccc2)NC(=O)NC1c1cc(OC)c(OC)cc1OC (stereo not drawn) | -2.08% (inactive)
CCn1c(=S)sc2c(=O)n(CC(=O)Nc3ccc(OC)cc3)c(C)nc21 | -1.8% (inactive)
